Data published in ChEMBL document CHEMBL4513216, “Probing the Open Global Health Chemical Diversity Library for Multistage-Active Starting Points for Next-Generation Antimalarials” (ACS Infect Dis, 2020).

Test: Toxicity liver stage against HepG2, at 10uM
Type: cell-based
Set-up: test concentration 10 uM, cell line HepG2-A16-CD81EGFP
Settings: human, HepG2-A16-CD81EGFP cells; read-out: INHIBITION
Procedure, shortened: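 Uninfected HepG2-A16-CD81EGFP cells, 3 × 10^3 per well, 1536-well, plated on prespotted compound at 10 μM final, parasite-free screening media added to match infected plates; puromycin 10 μM positive, DMSO 0.5% negative; run in parallel with 48 h PbLuc assay at 37 °C, 5% CO2; viability by CellTiter-Glo luminescence, normalized to controls.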

Row | Structure (SMILES) | cytotoxicity at 10 µM
1 | CC(=O)N1CCN(C(=O)C[C@@H]2C[C@@H](C(C)C)[C@H](CC#N)C=C2C)CC1 | -1.01%
2 | O=C(NC[C@H]1O[C@H](Cc2cc(-c3ccccn3)on2)CC[C@@H]1O)C1CC1 | -2.69%
3 | CC[C@@H](C)[C@H](NC(=O)NC1CCS(=O)(=O)C1)C(=O)NCc1ccncc1 (stereo partly specified) | -2.56%
4 | COc1ccc(CN2C[C@@H]3CN(C(=O)[C@H]4CCCO4)C[C@@H]3C2=O)cc1 | -0.0368%
5 | O=C(c1cccnc1)N1CCc2onc(CN3CCCC3)c2C1 | 4.86%
6 | CN(C)C(=O)N1CC2(CCN(S(C)(=O)=O)CC2)c2ccccc21 | -121%
7 | COCC1CN(C(=O)c2ccnnc2)Cc2ncnn2C1 (stereo unspecified) | -4.24%
8 | COc1ncccc1C(=O)N1CC[C@H]2C[C@@H](c3ccncn3)O[C@@H]2C1 | -2.24%
9 | Cc1nc(N2CCCC2)nc2c1CCN(C(=O)C1CCCCC1)CC2 | 3.16%
10 | CC(C)Oc1ccccc1C1CC(=O)Nc2nc(N3CCOCC3)sc21 (stereo unspecified) | 14.3%
11 | CC(C)NC(=O)Nc1ncc(-c2cccnc2)s1 | 7.05%
12 | COCC(=O)N1CC(c2n[nH]cc2C)C1 | -2.76%
13 | O=C(NCC1(O)COCCN(Cc2ccc(O)cc2)C1)c1cnccn1 (stereo unspecified) | -12.8%
14 | CCC(Nc1ncccn1)c1ccc(OC)cc1 (stereo unspecified) | -12.6%
15 | COc1ccc(C2(c3nc(-c4cccnc4)no3)CCOCC2)cc1 | 13.9%
16 | Cc1c(C[S+](C)[O-])cccc1NC(=O)c1cc(Cl)ccn1 (stereo unspecified) | 9.41%
17 | COc1ncccc1NC(=O)c1[nH]nc(C(C)C)c1Br | 17.1%
18 | Cn1ccnc1C(O)(CCNCc1ccc(Cl)o1)C(F)(F)F (stereo unspecified) | 4.91%
19 | CC(C)(C)c1noc(CCC(=O)N(CC2CCOC2)C2CC2)n1 (stereo unspecified) | 2.66%
20 | CC(C)c1nnc2n1CCN(Cc1ccc3c(c1)OCCO3)C2 | -0.234%
21 | COC(=O)c1ccc(NC(=O)NC2CCc3[nH]ncc3C2)cc1 (stereo unspecified) | -11.2%

Row | Structure (SMILES) | cytotoxicity at 10 µM
22 | COc1nc(N2CCC(CC(N)=O)CC2)ncc1Br | 2.99%
23 | CCOC(=O)C1(O)CCN(C(=O)Nc2cccc(CC)c2)CC1 | -140%
24 | NC(=O)CC1CCN(c2ncnc3cccc(F)c23)CC1 | 3.39%
25 | CC(=O)Nc1ccc(CNC(C)c2c(C)nn(C)c2C)cc1 (stereo unspecified) | 13%
26 | COC(=O)C(C)(C)NC(=O)c1cc2sc(N(C)C)nc2s1 | -20.5%
27 | CC(=O)N1CCN(c2nc3c(cnn3C(C)(C)C)c(=O)[nH]2)CC1 | -17.9%
28 | COc1ccc(CNC(Cn2cncn2)c2ccccc2)cc1O (stereo unspecified) | -6.74%
29 | COC(=O)CNc1cc(C(=O)NCC(F)(F)F)cc(F)c1C | 6.05%
30 | O=C(NCc1ccccc1CN1CCCCCC1)Nc1nncs1 | 4.22%
31 | Cc1ncsc1CNc1ccn(Cc2ccccc2)n1 | 9.58%
32 | CC(C)c1noc(CNC2CCCN(Cc3noc(C4CC4)n3)C2)n1 (stereo unspecified) | -3.19%
33 | CCc1nnc2n1CCN(Cc1csc(-c3ccccc3F)n1)C2 | -4.49%
34 | Cn1cc(-c2csc(N3CCSCC3)n2)cn1 | -1.31%
35 | N#Cc1ccccc1C(=O)Nc1cccc(CN2CCC(CO)CC2)c1 | -140%
36 | CN(C)C(CNC(=O)c1cccc(C(N)=O)c1)c1ccccc1Cl (stereo unspecified) | -4.83%
37 | OCC1CCCN1c1cc(NCc2ccccn2)ncn1 (stereo unspecified) | -8.01%
38 | Cc1cnn(CC2CCCN2C(=O)Cn2nc(C)c(Cl)c2C)c1 (stereo unspecified) | -11.3%
39 | Cc1ccc(C(C)(O)CNC(=O)c2sccc2OC(F)F)o1 (stereo unspecified) | -1.34%
40 | O=C(NCC1CCS(=O)(=O)C1)Nc1ccccn1 (stereo unspecified) | 1.54%
41 | CC1CN(c2ccc(CNC(=O)NCCO)cn2)CCO1 (stereo unspecified) | 6.15%
42 | CC(C(=O)NCC1(c2cccc(Br)c2)CCC1)S(C)(=O)=O (stereo unspecified) | 6.88%

Row | Structure (SMILES) | cytotoxicity at 10 µM
43 | O=C(CN1CCc2sccc2C1)Nc1nccs1 | 5.31%
44 | O=C(CCn1ccccc1=O)Nc1ccc(I)cc1 | 7.27%
45 | O=C1CN(CCCNC(=O)Nc2cccc(Cl)c2F)CCN1 | 15.2%
46 | COc1ccc(N2CCN(Cc3nc(CSC)no3)CC2=O)cc1 | 1.44%
47 | CCCc1cc(NCCN2CCNC2=O)n2nccc2n1 | -6.42%
48 | Cn1ccnc1-c1nc2cc(S(=O)(=O)N3CCCC3)ccc2n1C | 5.05%
49 | Cn1cc(Cl)c(C(=O)N2CCC(N3CCc4ccccc4C3)CC2)n1 | -2.27%
50 | CCc1noc(CN(CC)Cc2cc3cc(C)ccc3[nH]c2=O)n1 | 2.7%
51 | CN(Cc1ccccc1)S(=O)(=O)N1C[C@H](C2CC2)[C@@H](N)C1 | -159%
52 | Cc1ccc(OC2(C(=O)O)CCN(C/C=C/c3ccco3)CC2)cc1 | -14.4%
53 | Cn1cnnc1CN1CCC2(CCC(=O)N(Cc3ccccn3)C2)CC1 | 7.82%
54 | COCCCN1CCC(c2nc3c([nH]2)CC(C)(C)CNC3=O)C1 (stereo unspecified) | 0.0531%
55 | O=C(NCc1cc2n(n1)CCCNC2)C1(c2ccc(Cl)cc2)CCC1 | -9.72%
56 | CCCc1nc(C)cc(N2CCC3(CCC(=O)N(CC(N)=O)C3)CC2)n1 | -8.38%
57 | CCN1CCN(CC(=O)N2CCOC(Cc3ccc(OC)cc3)C2)CC1 (stereo unspecified) | -2.77%
58 | COc1ccccc1OCCNC(=O)CN1CCc2cncnc2C1 | -15.6%
59 | CN(CCCc1cc(-c2ccccc2)no1)S(C)(=O)=O | -14.4%
60 | c1ccc2oc(CCCN3CCCCC3Cn3cncn3)nc2c1 (stereo unspecified) | -10.2%
61 | c1ccc(-c2nnc(CNC3CCCN(c4cccnn4)C3)o2)cc1 (stereo unspecified) | -9.45%
62 | COc1ccc(NC(=O)NC(C)Cc2ccco2)cn1 (stereo unspecified) | -3.54%
63 | Cc1ccc(N(C)S(=O)(=O)c2cc(C(=O)O)cs2)c(C)c1 | 1.82%

Row | Structure (SMILES) | cytotoxicity at 10 µM
64 | CC(Cn1cccn1)NC(=O)N1CCN(Cc2ccco2)CC1 (stereo unspecified) | -20.6%
65 | CC(C)Cc1cc(C(=O)NCCn2nc3ccccn3c2=O)[nH]n1 | -16.3%
66 | O=C(N1CCCC1)N1CCc2c(CNc3ncccn3)cncc2C1 | 3.97%
67 | COc1ccc(C(C)NCc2c[nH]nc2C)cc1OC (stereo unspecified) | -3.75%
68 | c1snnc1CN1C[C@H]2CCC[C@@H](CN3CCOCC3)[C@H]2C1 | -116%
69 | CN(C)[C@@H]1CCN(c2ncc(F)cn2)[C@H]1Cc1ccncc1 | -1.96%
70 | O=C(c1cscn1)N1CC[C@@H]2[C@@H]1CCN2CC1CCOCC1 | 5.3%
71 | Cn1cccc1CN1CCC2(CCCN(C(=O)c3cccnc3)C2)CC1 | -147%
72 | O=C(Nc1ccccc1)C1CN(CC2CCOCC2)CC12CCOCC2 (stereo unspecified) | 1.65%
73 | COCC1CN(Cc2sccc2C)Cc2nnn(CC3CC3)c21 (stereo unspecified) | 4.35%
74 | CC(C)N1CCC2(C=C(C(=O)N(C)C)c3ccccc32)CC1 | 1.24%
75 | CC(=O)N1C(CN2CCCC2)C[C@@H]2CN(C(=O)c3ccoc3)CC[C@@H]21 (stereo partly specified) | -0.655%
76 | COC1CC2(CCN(Cc3nccn3C)CC2)C1 | -133%
77 | CC(=O)N1CCS(=O)(=O)[C@@H]2CCN(CC(C)C)CC[C@@H]21 | -142%
78 | Cn1nc(Cn2cccn2)c2c1CN(Cc1ccsc1)C2 | -148%
79 | CN(C)CC1CN(C(=O)CCc2ccccc2)Cc2nccn2C1 (stereo unspecified) | -121%
80 | CC(C)CNC(=O)[C@H]1C[C@H]2CN(C(=O)NCC3CCCCC3)C[C@@H]1O2 | -4.81%
81 | CN1C(=O)[C@@H]2CC[C@H]1CN(C(=O)Nc1cccc3ccccc13)C2 | -2.69%
